Source: ChEMBL document CHEMBL3244353, “Antiallergy activity of substituted 11-oxo-11 H-pyrido[2,1-b]quinazoline-8-carboxylic acids” (J Med Chem, 1979)
Activity calls are given as the source filed them. The rule behind the calls is not given here.

Key:
Rattus norvegicus [1] = experiment: Antiallergic activity in rat assessed as inhibition of ovalbumin-induced passive cutaneous anaphylaxis at 0.5 mg/kg, iv measured after 14 days; format: functional
Procedure, shortened: (§1)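 Rats were passively sensitized by intradermal injection of antiserum dilutions on the back. 48 h later they received 1 mg ovalbumin iv in 1 mL saline with 0.25% Evans Blue. Compound was dissolved in the antigen solution, using a slight molar excess of sodium bicarbonate if needed, and given with it. Mean orthogonal spot diameter was read on reflected dorsal skin. Percent inhibition was taken against the extrapolated base value. n=5 per group; Student's t test, p≤0.05.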

Rattus norvegicus [2] = experiment: Antiallergic activity in po dosed rat assessed as inhibition of ovalbumin-induced passive cutaneous anaphylaxis; format: functional; conditions: for ED50: read-out: ID50 (the source's name)
Procedure, shortened: (§2)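 Passive cutaneous anaphylaxis in rats sensitized intradermally with antiserum 48 h before iv challenge with 1 mg ovalbumin plus 0.25% Evans Blue. Drug was suspended in 1% gum tragacanth in saline and given orally 10-15 min before antigen. Spot diameter was read on reflected dorsal skin. Percent inhibition was taken against the extrapolated base value. Groups of five; ID50 in mg/kg.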

Rattus norvegicus [3] = experiment: Antiallergic activity in iv dosed rat assessed as inhibition of ovalbumin-induced passive cutaneous anaphylaxis; format: functional; conditions: for ED50: Rattus norvegicus, iv, read-out: ID50 (the source's name); procedure, shortened: as §1
Rattus norvegicus [4] = experiment: Antiallergic activity in po dosed rat allergic bronchoconstriction model assessed as reduction in respiratory flow rate administered 15 to 30 mins prior to ovalbumin challenge measured after 10 mins; format: functional
Procedure, shortened: (§3)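 Rats were immunized im with 1 mg ovalbumin on alumina, three times on alternate days. On day 8, 9 or 10 they were anesthetized with pentobarbital 60 mg/kg ip, tracheally cannulated and allowed to breathe spontaneously via a pneumotachograph. Drug was given orally 15 and 30 min before iv jugular 1 mg ovalbumin. Fall in respiratory flow rate and 10-min survival were recorded. Value is the mg/kg po dose inhibiting a 40% flow reduction.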

Rattus norvegicus [5] = experiment: Antiallergic activity in po dosed rat allergic bronchoconstriction model assessed as survival from death by bronchoconstriction administered 15 to 30 mins prior to ovalbumin challenge measured after 10 mins; format: functional; conditions: read-out: ID50 (the source's name)
Procedure, shortened: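 Rats immunized im with 1 mg ovalbumin on alumina in the nuchal region, three times on alternate days. On day 8, 9 or 10 they were anaesthetised (pentobarbital 60 mg/kg ip), tracheally cannulated and breathed spontaneously. Drug was given po 15 and 30 min before a 1 mg ovalbumin iv (jugular) challenge. Survival was scored over 10 min, giving the po dose that prevents death in 50% of animals.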

[6] = Antiallergic activity in rat peritoneal mast cells assessed as inhibition of ovalbumin-induced histamine release after 15 mins; format: functional, cell-based; conditions: Mast cell, 0.25 h
Procedure, shortened: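 Rat peritoneal mast cells were passively sensitized with the PCA antiserum, washed, and resuspended in Hank's balanced salt solution containing ovalbumin 20 mcg/mL plus drug. After 15 min at 37 °C, histamine released into the supernatant was measured fluorometrically. Value is the concentration giving 50% inhibition.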

Rattus norvegicus [7] = experiment: Antiallergic activity in rat assessed as inhibition of ovalbumin-induced passive cutaneous anaphylaxis at 10 mg/kg, ip measured after 14 days; format: functional; conditions: route intraperitoneal
Rattus norvegicus [8] = experiment: Antiallergic activity in po dosed rat allergic bronchoconstriction model assessed as reduction in respiratory flow rate administered 15 to 30 mins prior to ovalbumin challenge measured after 10 mins relative to doxantrazole; format: functional; procedure, shortened: as §3
Rattus norvegicus [9] = experiment: Antiallergic activity in po dosed rat assessed as inhibition of ovalbumin-induced passive cutaneous anaphylaxis relative to doxantrazole; format: functional; procedure, shortened: as §2
Cavia porcellus = organism: Cavia porcellus; experiment: Antagonist activity at histamine receptor in guinea pig ileum assessed as reduction in histamine-induced contractions up to 0.1 mM; format: tissue-based
Rattus norvegicus [10] = experiment: Antiallergic activity in rat assessed as inhibition of ovalbumin-induced passive cutaneous anaphylaxis at 0.5 mg/kg, iv measured after 14 days relative to cromolyn sodium; format: functional; procedure, shortened: as §1
Rattus norvegicus [11] = experiment: Antiallergic activity in po dosed rat allergic bronchoconstriction model assessed as survival from death by bronchoconstriction administered 15 to 30 mins prior to ovalbumin challenge measured after 10 mins relative to doxantrazole; format: functional
Rattus norvegicus [12] = experiment: Antiallergic activity in rat assessed as inhibition of ovalbumin-induced passive cutaneous anaphylaxis at 0.5 mg/kg, iv measured after 14 days relative to doxantrazole; format: functional; procedure, shortened: as §1
Rattus norvegicus [13] = experiment: Antiallergic activity in rat assessed as inhibition of ovalbumin-induced passive cutaneous anaphylaxis at 1 mg/kg, iv measured after 14 days; format: functional; procedure, shortened: as §1

Question: With `CCCOc1ccc2nc3ccc(C(=O)O)cn3c(=O)c2c1` as the compound, how does the inhibition in vivo at 0.5 mg/kg (Rattus norvegicus [1]) read?
Answer: 100%

Question: And the ED50 (Rattus norvegicus [2])?
Answer: 2 mg/kg

Question: With `O=C1c2ccccc2S(=O)(=O)c2cc(-c3nn[nH]n3)ccc21` [DOXANTRAZOLE] as the compound, how does the ED50 (Rattus norvegicus [2]) read?
Answer: 5 mg/kg

Question: And the ID100 (Rattus norvegicus [3])?
Answer: 10 mg/kg

Question: And the ED50 (Rattus norvegicus [3])?
Answer: 1.5 mg/kg

Question: And the ID40 (Rattus norvegicus [4])?
Answer: 43 mg/kg

Question: What about the ED50 (Rattus norvegicus [5]) of the same compound?
Answer: 125 mg/kg

Question: What about the IC50 [6] of the same compound?
Answer: 0.48 µM

Question: Which inhibition in vivo at 10 mg/kg (Rattus norvegicus [7]) does the source give for `Cc1ccc2c(=O)n3cc(C(=O)O)ccc3nc2c1` here?
Answer: 54%

Question: Which results are given for `CCCCOc1ccc2nc3ccc(C(=O)O)cn3c(=O)c2c1`?
Answer: inhibition in vivo at 0.5 mg/kg (Rattus norvegicus [1]): 88%; ED50 (Rattus norvegicus [2]): > 2 mg/kg

Question: Which results are given for `Cc1ccc2nc3ccc(C(=O)O)cn3c(=O)c2c1`?
Answer: fold change (FC) (Rattus norvegicus [8]): 4.6; inhibition in vivo at 0.5 mg/kg (Rattus norvegicus [1]): 100%; ED50 (Rattus norvegicus [2]): 0.75 mg/kg; fold change (FC) (Rattus norvegicus [9]): 4; inhibition (Cavia porcellus): inactive; fold change (FC) (Rattus norvegicus [10]): 30; ID100 (Rattus norvegicus [3]): 2.5 mg/kg; ED50 (Rattus norvegicus [3]): 0.05 mg/kg; fold change (FC) (Rattus norvegicus [11]): 10; ID40 (Rattus norvegicus [4]): 9.3 mg/kg; ED50 (Rattus norvegicus [5]): 12.5 mg/kg; IC50 [6]: 0.94 µM; fold change (FC) (Rattus norvegicus [12]): 30

Question: With `O=C(O)c1ccc2nc3ccc(OCCO)cc3c(=O)n2c1` as the compound, how does the ED50 (Rattus norvegicus [2]) read?
Answer: > 1 mg/kg

Question: With `O=C(O)c1ccc2nc3cc(O)c(O)cc3c(=O)n2c1` as the compound, how does the ED50 (Rattus norvegicus [2]) read?
Answer: > 1 mg/kg

Question: For `O=C(O)c1ccc2nc3cc4c(cc3c(=O)n2c1)OCO4`, which inhibition in vivo at 0.5 mg/kg (Rattus norvegicus [1]) is on record?
Answer: 30%

Question: Which results are given for `COc1ccc2nc3ccc(C(=O)O)cn3c(=O)c2c1`?
Answer: inhibition in vivo at 0.5 mg/kg (Rattus norvegicus [1]): 100%; ED50 (Rattus norvegicus [2]): 0.5 mg/kg; ED50 (Rattus norvegicus [3]): 0.05 mg/kg

Question: What does the source list for `Cc1cc2nc3ccc(C(=O)O)cn3c(=O)c2cc1C`?
Answer: inhibition in vivo at 0.5 mg/kg (Rattus norvegicus [1]): 25%; ED50 (Rattus norvegicus [2]): 2 mg/kg

Question: Which ED50 (Rattus norvegicus [2]) does the source give for `CCOc1ccc2nc3ccc(C(=O)O)cn3c(=O)c2c1` here?
Answer: > 1 mg/kg

Question: For `O=C([O-])c1cc(=O)c2c(OCC(O)COc3cccc4oc(C(=O)[O-])cc(=O)c34)cccc2o1.[Na+].[Na+]` [CROMOLYN SODIUM], which ID50 (Rattus norvegicus [2]) is on record?
Answer: inactive

Question: And the ED50 (Rattus norvegicus [3])?
Answer: 1 mg/kg

Question: And the IC50 [6]?
Answer: 6.5 µM

Question: Which ED50 (Rattus norvegicus [2]) does the source give for `O=C(O)c1ccc2nc3cc(Cl)ccc3c(=O)n2c1` here?
Answer: 5 mg/kg

Question: What does the source list for `O=C(O)c1ccc2nc3ccc(O)cc3c(=O)n2c1`?
Answer: inhibition in vivo at 0.5 mg/kg (Rattus norvegicus [1]): 100%; ED50 (Rattus norvegicus [2]): 5 mg/kg; ED50 (Rattus norvegicus [3]): 0.05 mg/kg

Question: Which results are given for `Cl.O=C(O)c1ccc2nc3ccccc3c(=O)n2c1`?
Answer: inhibition in vivo at 0.5 mg/kg (Rattus norvegicus [1]): 45%; ED50 (Rattus norvegicus [2]): 2.5 mg/kg; ED50 (Rattus norvegicus [3]): 0.5 mg/kg

Question: For `O=C(O)c1ccc2nc3ccc(Br)cc3c(=O)n2c1`, which inhibition in vivo at 0.5 mg/kg (Rattus norvegicus [1]) is on record?
Answer: 34%

Question: What about the ED50 (Rattus norvegicus [2]) of the same compound?
Answer: 1 mg/kg

Question: Which ED50 (Rattus norvegicus [2]) does the source give for `C=CCOc1ccc2nc3ccc(C(=O)O)cn3c(=O)c2c1` here?
Answer: > 1 mg/kg

Question: With `O=C(O)c1ccc2nc3cc(O)ccc3c(=O)n2c1` as the compound, how does the inhibition in vivo at 0.5 mg/kg (Rattus norvegicus [1]) read?
Answer: 36%

Question: For `O=C(O)c1ccc2nc3ccc(Cl)cc3c(=O)n2c1`, which inhibition in vivo at 0.5 mg/kg (Rattus norvegicus [1]) is on record?
Answer: 40%

Question: What does the source list for `COc1ccc2c(=O)n3cc(C(=O)O)ccc3nc2c1`?
Answer: ED50 (Rattus norvegicus [2]): > 2 mg/kg; inhibition in vivo at 1 mg/kg (Rattus norvegicus [13]): 100%

Question: Which inhibition in vivo at 0.5 mg/kg (Rattus norvegicus [1]) does the source give for `COc1cc2nc3ccc(C(=O)O)cn3c(=O)c2cc1OC` here?
Answer: 100%

Question: What about the ED50 (Rattus norvegicus [2]) of the same compound?
Answer: 10 mg/kg

Question: And the ED50 (Rattus norvegicus [3])?
Answer: 0.05 mg/kg
